Laboratory results taken from ChEMBL document CHEMBL3286116, “Synthesis, biological evaluation and structure-activity correlation study of a series of imidazol-based compounds as Candida albicans inhibitors” (Eur J Med Chem, 2014).
≈ marks a conversion by molar mass, not a printed value.

Tests used:
Format in all cases: functional
Candida albicans [1] = assay: Antifungal activity against Candida albicans ATCC 90028 after 48 hrs by CLSI broth microdilution method; details: ATCC 90028, 48 h
Summary of the method: (§1)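 Yeast CLSI broth microdilution (M27-A3). Compounds dissolved in DMSO at 100× the top test concentration, then diluted as serial two-fold dilutions in RPMI 1640 to final 0.125–64. Inoculum was 1.0–1.5 × 10^3 cells mL−1, incubated at 35 °C and read for growth at 48 h. MIC is the lowest concentration giving ≥50% growth inhibition versus growth control. Reported as the median of five replicates and as the geometric mean.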

Candida albicans [2] = assay: Antifungal activity against Candida albicans ATCC 20891 after 48 hrs by CLSI broth microdilution method; details: ATCC 20891, 48 h; summary of the method: as §1
Candida albicans [3] = assay: Antifungal activity against Candida albicans PMC 1011 after 48 hrs by CLSI broth microdilution method; details: PMC 1011, 48 h; summary of the method: as §1
Pichia kudriavzevii [4] = assay: Antifungal activity against Candida krusei DSM 6128 after 48 hrs by CLSI broth microdilution method; details: DSM 6128, 48 h; summary of the method: as §1
Pichia kudriavzevii [5] = assay: Antifungal activity against Candida krusei PMC 0613 after 48 hrs by CLSI broth microdilution method; details: PMC 0613, 48 h; summary of the method: as §1
Candida tropicalis [6] = assay: Antifungal activity against Candida tropicalis PMC 0910 after 48 hrs by CLSI broth microdilution method; details: PMC 0910, 48 h; summary of the method: as §1
Candida tropicalis [7] = assay: Antifungal activity against Candida tropicalis DSM 11953 after 48 hrs by CLSI broth microdilution method; details: DSM 11953, 48 h; summary of the method: as §1
Candida parapsilosis [8] = assay: Antifungal activity against Candida parapsilosis DSM 11224 after 48 hrs by CLSI broth microdilution method; details: Lodderomyces parapsilosis, DSM 11224, 48 h; summary of the method: as §1
Candida parapsilosis [9] = assay: Antifungal activity against Candida parapsilosis ATCC 22019 after 48 hrs by CLSI broth microdilution method; details: Lodderomyces parapsilosis, ATCC 22019, 48 h; summary of the method: as §1
Nakaseomyces glabratus [10] = assay: Antifungal activity against Candida glabrata PMC 0805 after 48 hrs by CLSI broth microdilution method; details: PMC 0805, 48 h; summary of the method: as §1
Nakaseomyces glabratus [11] = assay: Antifungal activity against Candida glabrata PMC 0807 after 48 hrs by CLSI broth microdilution method; details: PMC 0807, 48 h; summary of the method: as §1
Cryptococcus neoformans [12] = assay: Antifungal activity against Cryptococcus neoformans PMC 2123 after 72 hrs by CLSI broth microdilution method; details: PMC 2123, 72 h
Summary of the method: (§2)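 Cryptococcus neoformans tested by CLSI broth microdilution in RPMI 1640, with serial two-fold dilutions from DMSO stocks at 100× the top concentration, final 0.125–64. Inoculum was 1.0–1.5 × 10^3 cells mL−1 at 35 °C, with growth read at 72 h. MIC is the lowest concentration with ≥50% growth inhibition versus control. Median of five replicates, plus geometric mean.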

Cryptococcus neoformans [13] = assay: Antifungal activity against Cryptococcus neoformans PMC 2136 after 72 hrs by CLSI broth microdilution method; details: PMC 2136, 72 h; summary of the method: as §2
Cryptococcus neoformans [14] = assay: Antifungal activity against Cryptococcus neoformans PMC 2115 after 72 hrs by CLSI broth microdilution method; details: PMC 2115, 72 h; summary of the method: as §2
Cryptococcus neoformans [15] = assay: Antifungal activity against Cryptococcus neoformans PMC 2103 after 72 hrs by CLSI broth microdilution method; details: PMC 2103, 72 h; summary of the method: as §2
Cryptococcus neoformans [16] = assay: Antifungal activity against Cryptococcus neoformans PMC 2107 after 72 hrs by CLSI broth microdilution method; details: PMC 2107, 72 h; summary of the method: as §2
Cryptococcus neoformans [17] = assay: Antifungal activity against Cryptococcus neoformans PMC 2102 after 72 hrs by CLSI broth microdilution method; details: PMC 2102, 72 h; summary of the method: as §2
Cryptococcus neoformans [18] = assay: Antifungal activity against Cryptococcus neoformans DSM 11959 after 72 hrs by CLSI broth microdilution method; details: DSM 11959, 72 h; summary of the method: as §2
Cryptococcus neoformans [19] = assay: Antifungal activity against Cryptococcus neoformans PMC 2111 after 72 hrs by CLSI broth microdilution method; details: PMC 2111, 72 h; summary of the method: as §2
[20] = tested on: Trichophyton mentagrophytes; assay: Antifungal activity against Trichophyton mentagrophytes DSM 4870 after 72 hrs by CLSI broth microdilution method; details: DSM 4870, 72 h
Summary of the method: (§3)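 Dermatophytes tested by CLSI broth microdilution for filamentous fungi (M38-A2). Serial two-fold dilutions of DMSO-dissolved compound in RPMI 1640, final 0.125–64. Inoculum was 0.4–5 × 10^4 CFU mL−1, incubated at 35 °C and read at 72 h. MIC80 is the lowest concentration giving ≥80% growth inhibition versus growth control. Median of five replicates, plus geometric mean.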

[21] = tested on: Trichophyton mentagrophytes; assay: Antifungal activity against Trichophyton mentagrophytes PMC 6515 after 72 hrs by CLSI broth microdilution method; details: PMC 6515, 72 h; summary of the method: as §3
[22] = tested on: Trichophyton mentagrophytes; assay: Antifungal activity against Trichophyton mentagrophytes PMC 6531 after 72 hrs by CLSI broth microdilution method; details: PMC 6531, 72 h; summary of the method: as §3
[23] = tested on: Trichophyton mentagrophytes; assay: Antifungal activity against Trichophyton mentagrophytes PMC 6509 after 72 hrs by CLSI broth microdilution method; details: PMC 6509, 72 h; summary of the method: as §3
[24] = tested on: Trichophyton mentagrophytes; assay: Antifungal activity against Trichophyton mentagrophytes PMC 6503 after 72 hrs by CLSI broth microdilution method; details: PMC 6503, 72 h; summary of the method: as §3
[25] = tested on: Trichophyton mentagrophytes; assay: Antifungal activity against Trichophyton mentagrophytes PMC 6552 after 72 hrs by CLSI broth microdilution method; details: PMC 6552, 72 h; summary of the method: as §3
Nannizzia gypsea [26] = assay: Antifungal activity against Microsporum gypseum PMC 7303 after 72 hrs by CLSI broth microdilution method; details: PMC 7303, 72 h; summary of the method: as §3
Nannizzia gypsea [27] = assay: Antifungal activity against Microsporum gypseum PMC 7331 after 72 hrs by CLSI broth microdilution method; details: PMC 7331, 72 h; summary of the method: as §3
Nannizzia gypsea [28] = assay: Antifungal activity against Microsporum gypseum DSM 3824 after 72 hrs by CLSI broth microdilution method; details: DSM 3824, 72 h; summary of the method: as §3
Candida albicans [29] = assay: Antifungal activity against Candida albicans ATCC 24433 after 48 hrs by CLSI broth microdilution method; details: ATCC 24433, 48 h; summary of the method: as §1
Candida albicans [30] = assay: Antifungal activity against Candida albicans ATCC 3153 after 48 hrs by CLSI broth microdilution method; details: ATCC 3153, 48 h; summary of the method: as §1
Candida albicans [31] = assay: Antifungal activity against Candida albicans ATCC 10231 after 48 hrs by CLSI broth microdilution method; details: ATCC 10231, 48 h; summary of the method: as §1
Candida albicans [32] = assay: Antifungal activity against Candida albicans ATCC 76615 after 48 hrs by CLSI broth microdilution method; details: ATCC 76615, 48 h; summary of the method: as §1
Candida albicans [33] = assay: Antifungal activity against Candida albicans ATCC 10261 after 48 hrs by CLSI broth microdilution method; details: ATCC 10261, 48 h; summary of the method: as §1

MIC50 (Candida albicans [1])	MIC50 (Candida albicans [2])	MIC50 (Candida albicans [3])	MIC50 (Pichia kudriavzevii [4])	MIC50 (Pichia kudriavzevii [5])	MIC50 (Candida tropicalis [6])	MIC50 (Candida tropicalis [7])	MIC50 (Candida parapsilosis [8])	MIC50 (Candida parapsilosis [9])	MIC50 (Nakaseomyces glabratus [10])	MIC50 (Nakaseomyces glabratus [11])	MIC50 (Cryptococcus neoformans [12])	MIC50 (Cryptococcus neoformans [13])	MIC50 (Cryptococcus neoformans [14])	MIC50 (Cryptococcus neoformans [15])	MIC50 (Cryptococcus neoformans [16])	MIC50 (Cryptococcus neoformans [17])	MIC50 (Cryptococcus neoformans [18])	MIC50 (Cryptococcus neoformans [19])	MIC80 [20]	SMILES	further results
32 µg/mL (≈ 61.5 µM)	32 µg/mL (≈ 61.5 µM)	32 µg/mL (≈ 61.5 µM)	2 µg/mL (≈ 3.85 µM)	1 µg/mL (≈ 1.92 µM)	32 µg/mL (≈ 61.5 µM)	16 µg/mL (≈ 30.8 µM)	2 µg/mL (≈ 3.85 µM)	4 µg/mL (≈ 7.69 µM)	2 µg/mL (≈ 3.85 µM)	4 µg/mL (≈ 7.69 µM)	2 µg/mL (≈ 3.85 µM)	2 µg/mL (≈ 3.85 µM)	2 µg/mL (≈ 3.85 µM)	1 µg/mL (≈ 1.92 µM)	1 µg/mL (≈ 1.92 µM)	2 µg/mL (≈ 3.85 µM)	1 µg/mL (≈ 1.92 µM)	1 µg/mL (≈ 1.92 µM)	128 µg/mL (≈ 246 µM)	O=C(Nc1ccc(N2CCN(c3ccc(Cl)cc3)CC2)cc1)O[C@H](Cn1ccnc1)c1ccc(F)cc1	MIC80 [21]: 128 µg/mL (≈ 246 µM); MIC80 [22]: 128 µg/mL (≈ 246 µM); MIC80 [23]: 128 µg/mL (≈ 246 µM); MIC80 [24]: 128 µg/mL (≈ 246 µM); MIC80 [25]: 128 µg/mL (≈ 246 µM); MIC80 (Nannizzia gypsea [26]): 64 µg/mL (≈ 123 µM); MIC80 (Nannizzia gypsea [27]): 128 µg/mL (≈ 246 µM); MIC80 (Nannizzia gypsea [28]): 128 µg/mL (≈ 246 µM); MIC50 (Candida albicans [29]): 64 µg/mL (≈ 123 µM); MIC50 (Candida albicans [30]): 64 µg/mL (≈ 123 µM); MIC50 (Candida albicans [31]): 32 µg/mL (≈ 61.5 µM); MIC50 (Candida albicans [32]): 32 µg/mL (≈ 61.5 µM); MIC50 (Candida albicans [33]): 64 µg/mL (≈ 123 µM)
128 µg/mL (≈ 254 µM)	128 µg/mL (≈ 254 µM)	128 µg/mL (≈ 254 µM)	128 µg/mL (≈ 254 µM)	128 µg/mL (≈ 254 µM)	128 µg/mL (≈ 254 µM)	128 µg/mL (≈ 254 µM)	128 µg/mL (≈ 254 µM)	128 µg/mL (≈ 254 µM)	128 µg/mL (≈ 254 µM)	128 µg/mL (≈ 254 µM)	64 µg/mL (≈ 127 µM)	16 µg/mL (≈ 31.8 µM)	64 µg/mL (≈ 127 µM)	1 µg/mL (≈ 1.99 µM)	16 µg/mL (≈ 31.8 µM)	32 µg/mL (≈ 63.6 µM)	16 µg/mL (≈ 31.8 µM)	16 µg/mL (≈ 31.8 µM)	128 µg/mL (≈ 254 µM)	O=C(Nc1ccc(N2CCN(C(=O)c3ccco3)CC2)cc1)OC(Cn1ccnc1)c1ccc(F)cc1 (stereo unspecified)	MIC80 [21]: 128 µg/mL (≈ 254 µM); MIC80 [22]: 128 µg/mL (≈ 254 µM); MIC80 [23]: 128 µg/mL (≈ 254 µM); MIC80 [24]: 128 µg/mL (≈ 254 µM); MIC80 [25]: 128 µg/mL (≈ 254 µM); MIC80 (Nannizzia gypsea [26]): 64 µg/mL (≈ 127 µM); MIC80 (Nannizzia gypsea [27]): 128 µg/mL (≈ 254 µM); MIC80 (Nannizzia gypsea [28]): 128 µg/mL (≈ 254 µM); MIC50 (Candida albicans [29]): 128 µg/mL (≈ 254 µM); MIC50 (Candida albicans [30]): 128 µg/mL (≈ 254 µM); MIC50 (Candida albicans [31]): 128 µg/mL (≈ 254 µM); MIC50 (Candida albicans [32]): 128 µg/mL (≈ 254 µM); MIC50 (Candida albicans [33]): 32 µg/mL (≈ 63.6 µM)
